For data set [1], the system named is Human immunodeficiency virus 1. Kind of data set: Antiviral activity against HIV1 3B infected in human MT4 cells assessed as protection from virus-induced cytopathogenicity after 4 days by MTT assay. As to conditions: Human immunodeficiency virus 1, 3B, MT4, 96 h. It is filed as functional, organism-based. Put shortly: (§1)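 MT-4 cells at 1 × 10⁵ cells/mL infected with HIV (IIIB or ROD) at a multiplicity of infection of 0.02, using virus stocks titrated in MT-4 cells as CCID₅₀. Compound present during a 4-day incubation at 37 °C. Viable cells counted by MTT. EC₅₀ is the concentration protecting cells against viral cytopathogenicity by 50%. Values are means of at least two separate experiments.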

The subject of data set [2] is Human immunodeficiency virus 1. Briefly: Antiviral activity against HIV1 expressing reverse transcriptase K103N/Y181C double mutant infected in human MT4 cells assessed as protection against virus-induced cytopathogenicity after 4 days by MTT assay. It is filed as functional, organism-based. Conditions: Human immunodeficiency virus 1, MT4, 96 h. Put shortly: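 RES056 strain (carries K103N and Y181C), titrated in MT-4 cells as CCID50. MT-4 cells at 1 × 10⁵ cells/mL infected at MOI 0.02 and incubated 4 days at 37 °C with compound. Viable cells counted by MTT. EC50 is the concentration protecting cells by 50% against viral cytopathogenicity. Values are means of at least two separate experiments.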

A short description of data set [3]: Cytotoxicity against human MT4 cells after 4 days by MTT assay. Format: cell-based. In a few lines: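 Uninfected MT-4 cells were run in parallel with the antiviral assay: 4 days at 37 °C with compound, then viability read by MTT. CC₅₀ is the concentration that reduces viability of uninfected cells by 50%. Values are means of at least two separate experiments.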

A short description of data set [4]: Selectivity index, ratio of CC50 for human MT4 cells to EC50 for HIV1 3B. It is filed as toxicity, cell-based. Conditions: read-out: Ratio CC50/EC50. Put shortly:
(§2)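 Selectivity index is CC₅₀ in uninfected MT-4 cells divided by EC₅₀ against the given strain (IIIB or ROD). Both values come from parallel 4-day MTT assays, with cells infected at a multiplicity of infection of 0.02.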

Data set [5] deals with Human immunodeficiency virus 2. Briefly: Antiviral activity against HIV2 ROD infected in human MT4 cells assessed as protection from virus-induced cytopathogenicity after 4 days by MTT assay. Format: functional, organism-based. As to conditions: Human immunodeficiency virus 2, ISOLATE ROD, MT4, 96 h. Put shortly:
as §1

The nature of data set [6]: Selectivity index, ratio of CC50 for human MT4 cells to EC50 for HIV2 ROD. Conditions: read-out: Ratio CC50/EC50. It is filed as toxicity, cell-based. In a few lines: as §2
Data set [7] relates to Human immunodeficiency virus 1. Kind of data set: Ratio of nevirapine EC50 to compound EC50 for HIV1 3B infected in human MT4 cells. Format: functional.
Data set [8] relates to Human immunodeficiency virus 1. Kind of data set: Ratio of delavirdine EC50 to compound EC50 for HIV1 3B infected in human MT4 cells. Format: functional.

As to `N#Cc1ccc(Nc2nccc(/C(=N\O)c3ccc4ccccc4c3)n2)cc1`, the EC50 is 0.047 µM in data set [1], over 14.3 µM in data set [2] and over 14.3 µM in data set [5]. Further, in data set [3], the CC50 at 96 h was found to be 31.6 µM. Moreover, the selectivity ratio is 673 in data set [4] and under 1 in data set [6].

Regarding `O=C1Nc2ccc(Cl)cc2[C@@](C#CC2CC2)(C(F)(F)F)O1` [EFAVIRENZ], the EC50 in data set [2] came to 0.18 µM. The CC50 at 96 h in data set [3] is over 6.34 µM.

On to `Cc1ccc(/C(=N/O)c2ccnc(Nc3ccc(C#N)cc3)n2)cc1`, for which the EC50 in data set [1] was 0.006 µM; in data set [2] it was at least 5.1 µM; in data set [5], at least 6.54 µM. Moreover, in data set [3], the CC50 at 96 h turned out to be 13.3 µM. The selectivity ratio in data set [4] was 2390; in data set [6], at most 2.

With `Cc1cccc(/C(=N/O)c2ccnc(Nc3ccc(C#N)cc3)n2)c1`, the EC50 was 0.032 µM in data set [1], 4.52 µM in data set [2] and at least 11.6 µM in data set [5]. In data set [3], this molecule showed a CC50 at 96 h of 20 µM. Further, the selectivity ratio in data set [4] was 626; in data set [6], under 1.

With `N#Cc1ccc(Nc2nccc(/C(=N\O)c3cccc(Cl)c3)n2)cc1`, the results for the EC50 in data set [1], in data set [2] and in data set [5] were 0.298 µM, over 14.9 µM and at least 7.3 µM, respectively. Also, it took 30.4 µM to reach half-maximal cytotoxicity in data set [3] (CC50 at 96 h). Moreover, the selectivity ratio in data set [4] is 102; in data set [6], at most 4.

Regarding `N#Cc1ccc(Nc2nccc(/C(=N\O)c3ccc(Br)cc3)n2)cc1`, the EC50 was 0.127 µM in data set [1], at least 7.21 µM in data set [2] and at least 4.97 µM in data set [5]. In addition, in data set [3], the CC50 at 96 h is 26 µM. Also, the selectivity ratio was 205 in data set [4] and at most 5 in data set [6].

For the molecule `Cc1cc(C)cc(/C(=N/O)c2ccnc(Nc3ccc(C#N)cc3)n2)c1`, the EC50 in data set [1] was 0.047 µM; in data set [2], 7.89 µM; in data set [5] it was at least 8.96 µM. Further, the CC50 at 96 h in data set [3] was determined as 35.9 µM. In addition, the selectivity ratio in data set [4] was 756; in data set [6], at most 4.

For `CC(C)(C)c1ccc(/C(=N/O)c2ccnc(Nc3ccc(C#N)cc3)n2)cc1`, the figures for the EC50 in data set [1], in data set [2] and in data set [5] were 0.144 µM, 7.2 µM and at least 33.7 µM, respectively. This molecule registered a CC50 at 96 h in data set [3] of 33.7 µM. The selectivity ratio is 234 in data set [4] and under 1 in data set [6].

In the case of `N#Cc1ccc(Nc2nccc(/C(=N\O)c3ccccc3Br)n2)cc1`, the EC50 in data set [1] was 0.005 µM; in data set [2] it was over 13.2 µM; in data set [5], over 13.2 µM. Moreover, in data set [3], it took 13.2 µM to reach half-maximal cytotoxicity (CC50 at 96 h). Besides, the selectivity ratio in data set [4] was 2500; in data set [6] it was under 1.

On to `N#Cc1ccc(Nc2nccc(/C(=N\O)c3cccc(F)c3)n2)cc1`, for which the EC50 was 0.225 µM in data set [1], at least 6.7 µM in data set [2] and at least 8.33 µM in data set [5]. This molecule gave a CC50 at 96 h in data set [3] of 15.3 µM. Also, the selectivity ratio in data set [4] is 67.9; in data set [6], at most 2.

Regarding `N#Cc1ccc(Nc2nccc(/C(=N\O)c3cccc4ccccc34)n2)cc1`, the EC50 in data set [1] was 0.039 µM; in data set [2], over 33.1 µM; in data set [5] it was over 33.1 µM. The same molecule came in with a CC50 at 96 h in data set [3] of 33.1 µM. The selectivity ratio in data set [4] is 844; in data set [6] it was under 1.

With `COc1cccc(/C(=N/O)c2ccnc(Nc3ccc(C#N)cc3)n2)c1`, the values for the half-maximal effective concentration (EC50) in data set [1], in data set [2] and in data set [5] were 0.025 µM, 8.72 µM and 8.31 µM, respectively. The CC50 at 96 h in data set [3] was determined as 30.5 µM. For the same molecule, the selectivity ratio was 1220 in data set [4] and 3.67 in data set [6]. Besides, the “Ratio EC50” value in data set [7] is 8; in data set [8], 29.

Consider `COc1ccc(/C(=N/O)c2ccnc(Nc3ccc(C#N)cc3)n2)cc1`, for which the EC50 in data set [1] was 0.013 µM; in data set [2] it was 10.3 µM; in data set [5], at least 4.72 µM. In data set [3], this molecule had a CC50 at 96 h of 50.2 µM. In addition, the selectivity ratio in data set [4] was 3790; in data set [6] it was at most 11.

Consider `N#Cc1ccc(Nc2nccc(/C(=N\O)c3ccccc3)n2)cc1`, for which the figures for the EC50 in data set [1], in data set [2] and in data set [5] were 0.569 µM, 5.6 µM and at least 14 µM, respectively. In data set [3], this molecule displayed a CC50 at 96 h of 14 µM. For the same molecule, the selectivity ratio was 24.6 in data set [4] and under 1 in data set [6].

As to `N#Cc1ccc(Nc2nccc(/C(=N\O)c3ccc(Cl)cc3)n2)cc1`, the EC50 was 0.083 µM in data set [1], at least 7.62 µM in data set [2] and at least 7.33 µM in data set [5]. For the same molecule, in data set [3], the CC50 at 96 h was 17.2 µM. The selectivity ratio in data set [4] is 209; in data set [6], at most 2.

Consider `N#Cc1ccc(Nc2nccc(/C(=N\O)c3cccc(Br)c3)n2)cc1`, for which the EC50 was 0.362 µM in data set [1], over 23.5 µM in data set [2] and over 23.5 µM in data set [5]. This molecule displayed a 50% cytotoxic concentration (CC50) at 96 h in data set [3] of 23.5 µM. For the same molecule, the selectivity ratio is 65 in data set [4] and under 1 in data set [6].

Regarding `N#Cc1ccc(Nc2nccc(/C(=N\O)c3ccccc3Cl)n2)cc1`, the EC50 in data set [1] is 0.013 µM; in data set [2], over 12.6 µM; in data set [5], over 12.6 µM. In data set [3], this molecule returned a CC50 at 96 h of 12.6 µM. Also, the results for the selectivity ratio in data set [4] and in data set [6] were 997 and under 1, respectively.

As for `Cc1ccnc2c1NC(=O)c1cccnc1N2C1CC1` [NEVIRAPINE], the EC50 was 0.2 µM in data set [1] and over 15 µM in data set [2]. In data set [3], this molecule showed a cytotoxic concentration (CC50) at 96 h of over 15 µM. Further, in data set [4], the selectivity ratio is over 75.

`N#Cc1ccc(Nc2nccc(/C(=N\O)c3ccc(F)cc3)n2)cc1`: the EC50 in data set [1] is 0.827 µM; in data set [2], 13.8 µM; in data set [5], 19.9 µM. The molecule also had a CC50 at 96 h in data set [3] of over 377 µM. For the same molecule, the selectivity ratio in data set [4] is over 456; in data set [6], over 19.

On to `Cc1ccccc1/C(=N/O)c1ccnc(Nc2ccc(C#N)cc2)n1`, for which the figures for the EC50 in data set [1], in data set [2] and in data set [5] were 0.048 µM, at least 1.59 µM and over 29.9 µM, respectively. In addition, the CC50 at 96 h in data set [3] amounted to 29.9 µM. For the same molecule, the selectivity ratio in data set [4] is 619; in data set [6], under 1.

Regarding `CC(C)Nc1cccnc1N1CCN(C(=O)c2cc3cc(NS(C)(=O)=O)ccc3[nH]2)CC1` [DELAVIRDINE], the values for the EC50 in data set [1] and in data set [2] were 0.72 µM and over 43.8 µM, respectively. The molecule also gave a CC50 at 96 h in data set [3] of over 43.8 µM. Moreover, in data set [4], the selectivity ratio is over 62.

Take `N#Cc1ccc(Nc2nccc(/C(=N\O)c3ccccc3F)n2)cc1`: the figures for the EC50 in data set [1], in data set [2] and in data set [5] were 0.053 µM, over 5.67 µM and over 5.67 µM, respectively. The molecule further returned a CC50 at 96 h in data set [3] of 5.67 µM. Further, the selectivity ratio in data set [4] was 106; in data set [6], under 1.

These data come from ChEMBL document CHEMBL1156184, “Synthesis and biological evaluation of 4-(hydroxyimino)arylmethyl diarylpyrimidine analogues as potential non-nucleoside reverse transcriptase inhibitors against HIV” (Bioorg Med Chem, 2010).
